Experimental data published in ChEMBL document CHEMBL3286338, “SAR studies on hydropentalene derivatives--Important core units of biologically active tetramic acid macrolactams and ptychanolides” (Bioorg Med Chem, 2014).
Active and inactive are the calls of the source. The calls are words filed in the database; no cut-off is given here.

Assays:
L929 [1] = assay: Antiproliferative activity against mouse L929 cells by MTT assay; assay type: functional, cell-based
Procedure, shortened: (§1)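 Cells kept in supplier-recommended media at 37 °C, 10% CO2. Serial dilutions added to a cell suspension (50,000 per mL) and incubated 5 d alongside blank and solvent controls. MTT then added to 0.5 mg mL^-1 final for 2 h, and formazan precipitate collected by centrifugation. Run as two parallel experiments; activity taken as mean relative to controls set at 100%.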

[2] = Antiproliferative activity against human KB-3-1 cells by MTT assay; assay type: functional, cell-based; procedure, shortened: as §1
L929 [3] = assay: Effect on microtubule polymerization in mouse L929 cells at 0.6 ug/ml by impedance profiling; assay type: cell-based
Procedure, shortened: (§2)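 L-929 cell cultures incubated with compound while impedance was recorded over time. The time-dependent impedance curves served as a mode-of-action fingerprint and were compared statistically, by cluster analysis, against curves from a set of reference compounds. Controls received methanol.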

L929 [4] = assay: Effect on spindle formation in mouse L929 cells at 0.6 ug/ml by impedance profiling; assay type: cell-based; procedure, shortened: as §2
[5] = Cytotoxicity against Potorous tridactylus PtK2 cells by MTT assay; assay type: functional, cell-based; procedure, shortened: as §1
PtK2 [6] = assay: Effect on microtubular network in Potorous tridactylus PtK2 cells at 4 ug/ml for overnight incubation by DAPI staining analysis; assay type: functional, cell-based
Procedure, shortened: (§3)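 PtK2 cells on glass coverslips incubated overnight with compound or with methanol only. For alpha-tubulin staining, fixed in cold (-20 °C) MeOH/acetone (1:1) for 10 min, then probed with primary antibody. DNA counterstained. Microtubular network, mitotic spindles and chromosome distribution assessed by fluorescence microscopy.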

PtK2 [7] = assay: Effect on mitotic spindle in Potorous tridactylus PtK2 cells at 4 ug/ml for overnight incubation by DAPI staining analysis; assay type: functional, cell-based; procedure, shortened: as §3
PtK2 [8] = assay: Effect on chromosme distribution in Potorous tridactylus PtK2 cells at 4 ug/ml for overnight incubation by DAPI staining analysis; assay type: functional, cell-based; procedure, shortened: as §3
Tubulin (Sus scrofa) = Tubulin (Sus scrofa) (UniProt P02554+P02550); assay: Inhibition of porcine tubulin polymerization at 500 ug/ml by fluorescence analysis; assay type: protein assay
Procedure, shortened: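 Porcine tubulin (kit master mix with buffer, glycerol and GTP) mixed with compound at a 5:50 volume ratio. Placed at once in a fluorimeter at 37 °C. Polymerization followed by incorporation of a fluorescent reporter, read at 460 nm (excitation 340 nm) for about 1 h. Methanol and nocodazole served as controls.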

PtK2 [9] = assay: Effect on F-actin cytoskeleton in Potorous tridactylus PtK2 cells at 2 ug/ml for overnight incubation by DAPI staining analysis; assay type: cell-based
Procedure, shortened: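 PtK2 cells grown on glass coverslips and exposed to compound overnight, with methanol-only controls. Fixed in 3.7% formalin for 10 min, permeabilized with 0.1% Triton X-100 for 5 min, then stained with Alexa Fluor 488 phalloidin (1:100) for 1 h. F-actin (green) and DNA (blue) examined by fluorescence microscopy.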

Homo sapiens = species: Homo sapiens; assay: Induction of actin polymerization (unknown origin) at 28 ug/ml after 20 mins by fluorescence analysis
Procedure, shortened: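 Pyrene-labelled muscle actin used, with pyrene fluorescence reporting polymerization state. Baseline read 3 min, then compound or methanol added and read a further 20 min. Polymerization then started with 10X actin polymerization buffer and read for 1 h.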

Chain of Tubulin (Sus scrofa) (P02550 whole entry, looked up): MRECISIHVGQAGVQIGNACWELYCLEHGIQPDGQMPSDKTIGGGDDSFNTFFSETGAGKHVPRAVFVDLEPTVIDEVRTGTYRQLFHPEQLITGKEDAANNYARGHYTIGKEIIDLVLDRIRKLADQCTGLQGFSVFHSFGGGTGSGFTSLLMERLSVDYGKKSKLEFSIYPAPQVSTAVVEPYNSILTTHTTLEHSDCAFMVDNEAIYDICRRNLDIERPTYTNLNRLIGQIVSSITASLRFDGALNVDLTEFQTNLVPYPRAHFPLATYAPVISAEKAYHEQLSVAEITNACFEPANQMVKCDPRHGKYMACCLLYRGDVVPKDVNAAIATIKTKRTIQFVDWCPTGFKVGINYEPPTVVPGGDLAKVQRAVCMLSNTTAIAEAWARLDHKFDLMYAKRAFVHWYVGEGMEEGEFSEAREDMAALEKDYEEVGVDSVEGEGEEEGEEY
Chain of Tubulin (Sus scrofa) (P02554 whole entry, looked up): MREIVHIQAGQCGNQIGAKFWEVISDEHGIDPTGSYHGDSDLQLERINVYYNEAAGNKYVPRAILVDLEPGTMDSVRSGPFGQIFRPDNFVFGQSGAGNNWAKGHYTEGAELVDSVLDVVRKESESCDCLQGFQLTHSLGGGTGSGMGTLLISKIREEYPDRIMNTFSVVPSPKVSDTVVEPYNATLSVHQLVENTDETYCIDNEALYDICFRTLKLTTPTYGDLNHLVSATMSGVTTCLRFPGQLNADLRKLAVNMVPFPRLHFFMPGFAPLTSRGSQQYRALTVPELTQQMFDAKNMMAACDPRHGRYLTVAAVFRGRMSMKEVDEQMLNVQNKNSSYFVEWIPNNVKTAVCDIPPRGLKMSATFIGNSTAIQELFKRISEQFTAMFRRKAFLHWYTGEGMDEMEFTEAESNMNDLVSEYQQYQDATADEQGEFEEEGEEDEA

C#CC(=O)O[C@H]1C[C@@H]2CC3(C[C@@H]2C1)OCC(C)(C)CO3
IC50 (L929 [1]): 2.2 µM
IC50 [2]: 21.6 µM
Activity (L929 [3]): Active
Activity (L929 [4]): Active
IC50 [5]: 3 µM
Activity (PtK2 [6]): Active
Activity (PtK2 [7]): Active
Activity (PtK2 [8]): Active
inhibition (Tubulin (Sus scrofa)): Active
Activity (PtK2 [9]): Active
Activity (Homo sapiens): Active
